Where a chain is given by its changes, count along the chain named.
Experiments:
Ath α-DOX [1] = molecular target: T1, Ath α-DOX (Arabidopsis thaliana, UniProt Q9SGH6); test: oxygen electrode, oxygenase activity; format: biochemical; settings: 1 mM imidazole, 60 min preincubation
T1 sequence (Q9SGH6 1-639): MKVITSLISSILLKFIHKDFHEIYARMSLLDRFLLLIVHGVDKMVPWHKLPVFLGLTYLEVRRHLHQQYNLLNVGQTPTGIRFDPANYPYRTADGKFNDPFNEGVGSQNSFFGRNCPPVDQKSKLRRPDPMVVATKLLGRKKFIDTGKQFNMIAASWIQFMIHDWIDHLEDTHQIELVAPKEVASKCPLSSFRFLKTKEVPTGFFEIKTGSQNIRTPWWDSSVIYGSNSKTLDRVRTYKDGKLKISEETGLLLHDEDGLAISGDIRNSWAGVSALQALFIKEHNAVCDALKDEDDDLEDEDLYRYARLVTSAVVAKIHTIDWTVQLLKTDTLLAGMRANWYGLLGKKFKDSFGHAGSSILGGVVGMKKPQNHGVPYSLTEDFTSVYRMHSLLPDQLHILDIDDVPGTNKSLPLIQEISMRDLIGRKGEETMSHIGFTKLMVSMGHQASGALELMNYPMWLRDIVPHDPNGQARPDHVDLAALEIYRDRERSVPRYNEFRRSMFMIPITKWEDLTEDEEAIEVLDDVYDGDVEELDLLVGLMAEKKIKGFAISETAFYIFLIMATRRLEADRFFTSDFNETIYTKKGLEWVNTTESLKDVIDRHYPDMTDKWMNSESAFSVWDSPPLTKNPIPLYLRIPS

Ath α-DOX [2] = molecular target: T2, Ath α-DOX (Arabidopsis thaliana, UniProt Q9SGH6, H318Q); test: oxygen electrode, oxygenase activity; format: biochemical; settings: co-substrate O2
T2 sequence (Q9SGH6 1-639 H318Q): T1 sequence (Q9SGH6 1-639) with H318Q

Ath α-DOX [3] = molecular target: T1, Ath α-DOX; test: oxygen electrode, oxygenase activity; format: biochemical; settings: co-substrate O2
Procedure, shortened: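 Codon-optimized Ath α-DOX (wild type or point mutants) was expressed in E. coli M15 with 1mM IPTG and 250μM δ-aminolevulinic acid at 23°C for 16 h. It was solubilized in 0.7% C10M, purified by IMAC and size exclusion, and dialyzed a week in 20mM TRIS pH 8.0, 150mM NaCl, 0.2% C10M to remove imidazole. O2 consumption was followed by oxygen electrode with αLA, LA or OA substrates. KM values came from triplicate measurements.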

Ath α-DOX [4] = molecular target: T1, Ath α-DOX; test: X-ray crystal structure, […] Å; format: binding; settings: iron liganded to His-389; water as sixth ligand; pH 8.0

Compound: c1c[nH]cn1 [imidazole]
- % reduction in activity at 1 mM (Ath α-DOX [1]): 50%

Compound: CCCCC/C=C\C/C=C\CCCCCCCC(=O)O [LA, linoleic acid]
- Km (Ath α-DOX [2]): 18.2 ± 2.4 µM
- Km (Ath α-DOX [3]): 23 ± 2 µM

Compound: C=CC1=C(C)C2=Cc3c(C=C)c(C)c4[n]3[Fe+][n]3c(c(C)c(CCC(=O)O)c3=CC3=NC(=C4)C(C)=C3CCC(=O)O)=CC1=N2 [heme]
- X-ray crystal structure, 1.70 Å (Ath α-DOX [4]): The heme is liganded to the side chain of His-389

Compound: CC/C=C\C/C=C\C/C=C\CCCCCCCC(=O)O [αLA, α-linolenic acid]
- Km (Ath α-DOX [3]): 36 ± 3.2 µM

Compound: CCCCCCCC/C=C\CCCCCCCC(=O)O [OA, oleic acid]
- Km (Ath α-DOX [3]): 15 ± 1.9 µM

From PMC3589821 (Biochemistry, 2013)
